Screening results (PubChem)
GSK3A inh – human GSK-3 alpha kinase inhibition; AID 2650; ADP-Glo luminescence, 60 min; actives 0.1% (n = 320,000); inhibition, % at 10 µM;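 active means more than half of replicates show inhibition above 20%; inconclusive means some but at most half of replicates above 20% inhibition; inactive means no replicate shows inhibition above 20%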;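 further: GST-tagged GSK-3 alpha with peptide substrate and 25 µM ATP; 0% = DMSO neutral wells and 100% = GW8510 positive control wells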
Target sequence (P49840 whole entry, looked up): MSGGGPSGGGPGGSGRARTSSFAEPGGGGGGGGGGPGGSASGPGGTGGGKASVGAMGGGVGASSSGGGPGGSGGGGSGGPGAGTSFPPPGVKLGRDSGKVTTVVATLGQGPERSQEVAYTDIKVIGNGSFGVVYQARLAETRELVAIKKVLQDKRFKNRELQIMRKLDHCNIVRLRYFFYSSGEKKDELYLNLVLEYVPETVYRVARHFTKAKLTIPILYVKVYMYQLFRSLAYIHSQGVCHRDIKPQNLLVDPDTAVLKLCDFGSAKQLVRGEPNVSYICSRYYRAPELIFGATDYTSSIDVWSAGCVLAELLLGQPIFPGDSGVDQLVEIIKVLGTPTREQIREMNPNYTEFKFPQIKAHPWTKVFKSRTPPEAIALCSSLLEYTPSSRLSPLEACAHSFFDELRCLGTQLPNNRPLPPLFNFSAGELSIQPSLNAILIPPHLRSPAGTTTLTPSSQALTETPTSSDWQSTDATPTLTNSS
GSK3beta inhib – human GSK3beta kinase inhibition; P49841; GST-GSK3beta kinase, ADP-Glo luminescence, 60 min; active compounds read low; activity score (negative = inhibition), % at 10 µM; actives 0.038% (n = 300,000); AID 2097;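 active means more than half of replicate wells score below -50%, meaning over 50% inhibition versus plate controls; inconclusive means some replicates but at most half score below -50%; inactive means no replicate scores below -50%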;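 further: 0% = median DMSO wells and -100% = median GW8510 positive control wells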
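Test system: GST-fused GSK3beta enzyme, cell-free | Quantity: 1.6 ng GST-GSK3beta enzyme per well | Reagent: 25 µM ATP with peptide substrate | Schedule: 60 min enzyme reaction, room temperature | Signal: Luminescent ADP-Glo measurement of ADP formed | Read-out basis: Score relative to plate controls | Control set: DMSO and 20 µM GW8510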
SR-BI DiI inh – inhibitors of mouse SR-BI mediated HDL lipid uptake. inhibition, % at 12.5 µM. ldlA[mSR-BI] CHO cells, DiI-HDL uptake fluorescence, 3 h. Q61009. actives 0.96% (n = 320,000);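 active means mean replicate inhibition of at least 70% and a set share of replicates each scoring 70 or more; inconclusive means meets just one of the two criteria; inactive means fails both criteria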;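 further: 0% = median of neutral control wells and 100% = median of positive control wells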
SR-BI DiI-HDL act – SR-BI HDL lipid transfer activation; activation, % at 12.5 µM; actives 0.096% (n = 320,000); AID 504775; CHO ldlA[mSR-BI] cells, DiI-HDL uptake fluorescence, 3 h; 100 = double the neutral-control signal;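 active means mean replicate activation of at least 60% and every replicate at or above 60%; inconclusive means mean or all-replicate condition met, but not both; inactive means mean below 60% and not all replicates reaching 60%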;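 further: 0% = median plate neutral-control signal and 100% = twice that signal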
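Test system: SR-BI-overexpressing, LDLR-lacking CHO cells; Medium: Ham's F12 with 0.5% BSA, HEPES 25 mM, pH 7.4; Schedule: 3 h, 37 °C; Technique: bottom-read fluorescence, 550/595 nm.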
CDK5 p35 inh – inhibitors of human CDK5/p35 kinase. Q00535+Q15078. Recombinant CDK5/p35, ADP-Glo luminescence, 60 min. inhibition, % at 10 µM. actives 0.01% (n = 330,000);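 active means highest replicate inhibition of at least 50% and at least 75% of replicates reaching 50%; inconclusive means only one of the two criteria met; inactive means both criteria failed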;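 further: plate controls were DMSO neutral control for no effect and GW8510 at 10 µM for full effect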
DiI quench – DiI fluorescence quenching in cell-free counter-screen; shares compounds with SR-BI DiI inh; cell-free DiI-HDL fluorescence quenching, 30 min; AC50, µM (highest dose often 35 µM), for the others: top-dose activity change, negative = quenching; actives 20% (n = 470); AID 540326;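 active means quenching, a falling signal, with AC50 below a set limit tied to the top valid dose, actives reach about 32 µM in these data; inconclusive means no clear call, values can overlap the other calls; inactive means rising signal, and the rest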
* hit, by the source's call; ? = inconclusive; . = no result shown. Shown are actives, neighbours in structure and some others; about 1.1% of the full set was active somewhere.

SMILES | GSK3A inh | GSK3beta inhib | SR-BI DiI inh | SR-BI DiI-HDL act | CDK5 p35 inh | DiI quench
CCOC(=O)CCCCCC(=O)Nc1ccc2c(c1)C(=O)N([C@H](C)CO)C[C@@H](C)[C@H](CN(C)Cc1ccc3c(c1)OCO3)O2 | -2 | . | 33 | -33 | 1 | .
CN(C)S(=O)(=O)c1cccc(NC(=O)CCCc2nc3ccccc3c(=O)[nH]2)c1 | . | 4 | -18 | 18 | 1 | .
Cc1ccccc1CC(=O)Nc1cccc(S(=O)(=O)N2CCCC2)c1 | 1 | . | -3 | 3 | 2 | .
O=C(Nc1ccccc1)C1=C(O)CC(c2ccoc2)CC1=Nc1ccccc1 (configuration not stated) | -2 | -3 | ? | -72 | 4 | -10%
COc1ccc(C(=O)O)cc1S(=O)(=O)Nc1ccc(Oc2ccccc2)cc1 | -3 | . | -8 | 8 | 0 | .
Cc1ccc(C)c(C(=O)COC(=O)c2cc([N+](=O)[O-])ccc2N2CCOCC2)c1 | -3 | 0 | 73* | -73 | -1 | .
CCCCCCC(=O)Nc1nc(C)c(-c2csc(Nc3ccc(Cl)cc3)n2)s1 | 1 | 4 | 120* | -120 | 1 | 1.1µM*
Cc1cc2oc(=O)cc(CN3CCN(C/C=C/c4ccccc4)CC3)c2cc1O | -1 | -1 | 76* | -76 | -1 | -7%
CCCCn1cnc2c(sc3nc4c(cc32)CSC(C)(C)C4)c1=O | 0 | 3 | 29 | -29 | -1 | .
C=CCOC(=O)c1[nH]c2c(c1C)C(=O)CC(c1cc(OC)c(OC)c(OC)c1)C2 (configuration not stated) | -2 | 1 | 72* | -72 | 3 | -1%
COc1ccc(-c2nc(-n3c(C)c(C(C)=O)c(C(C)=O)c3C)sc2C)cc1 | 1 | -2 | 68 | -68 | -2 | .
CN(C)c1ccc(S(=O)(=O)N2CCC(Cc3ccccc3)CC2)cn1 | -3 | . | -11 | 11 | -2 | .
Cn1c2ccccc2c(=O)c2cc(C#Cc3ccccn3)ccc21 | -2 | -1 | -14 | 14 | 0 | .
CCOc1ccc(CCNC(=O)Cn2ncn3nc(-c4ccc(OC)cc4)cc3c2=O)cc1 | 0 | 1 | 72* | -72 | -6 | -2%
Cc1sc(NC(=O)Cc2ccc3c(c2)OCO3)nc1-c1ccc2c(c1)CCN2C(=O)c1cccc(F)c1 | . | 2 | 77* | -77 | 1 | -2%
CCc1nnc(N/N=C/c2cc(Br)c(O)cc2O)n1N | -5 | 0 | 20 | -20 | 0 | .
NNC(=O)c1oc2nc(-c3ccco3)cc(-c3ccco3)c2c1N | 0 | 1 | . | . | . | .
O=C(O)COCC(=O)N1CCCN(c2nccc(C(F)(F)F)n2)CC1 | 0 | 4 | -10 | 10 | 0 | .
CN(C)C(=O)c1ccc(N=Nc2c(O)c3ccccc3[nH]c2=O)cc1 | . | . | -11 | 11 | 6 | .
CCOc1ccccc1NC(=O)c1cc(SC)ccc1Cl | 0 | 0 | 66 | -66 | 0 | .
CCCC(=O)Nc1cc(C(=O)N(C)CC(OC)OC)ccc1S(=O)(=O)c1ccc(C)cc1 | -2 | 1 | -20 | 20 | 0 | .
Cn1nc(-c2ccc(Cl)cc2)c2cc(C(=O)NCCCN3CCOCC3)sc21 | 4 | 2 | 72* | -72 | 0 | 1%
COc1ccc([C@H]2CC(=O)C=C(c3cccc4c3sc3ccccc34)C2)cc1OC | 0 | . | 96* | -96 | -4 | 3%
COc1ccc(NC(=O)c2c(Nc3ccccc3)sc(C(=O)c3ccc(F)cc3)c2N)cc1 | 1 | -2 | 122* | -122 | -1 | 0.18µM*
CCOC(=O)N1CCC(NC(=O)c2ccc3c(c2)N(Cc2ccc(C)cc2)CCS3)CC1 | -1 | 1 | 66 | -66 | 1 | .
SMILES | GSK3A inh | GSK3beta inhib | SR-BI DiI inh | SR-BI DiI-HDL act | CDK5 p35 inh | DiI quench
O=C1CCCCN1CCCC(=O)N1CCCC(Nc2ccccc2)C1 (configuration not stated) | 0 | -4 | -25 | 25 | 0 | .
CCOC(=O)C1CCN(S(=O)(=O)c2ccc3[nH]c(=O)ccc3c2)CC1 | -1 | 0 | -18 | 18 | -2 | .
Cc1nn(-c2ccccc2)c(C)c1/C=N/NC(=O)c1cc(O)cc(O)c1 | 0 | -2 | 36 | -36 | -2 | .
Cc1nn(Cc2c(Cl)cccc2Cl)c(C)c1NC(=O)CCCn1nc([N+](=O)[O-])c(Cl)c1C | -1 | 4 | 80* | -80 | 0 | -7%
Cc1cc(Nc2nc3ccccc3[nH]c2=O)n(-c2ccccc2)n1 | -2 | . | 16 | -16 | 0 | .
CCOc1cc(/C=C2\COc3ccccc3C2=O)cc(Br)c1OCC(=O)N(C)C | 0 | 0 | 63 | -63 | 1 | .
O=C(/C=C/c1ccccc1[N+](=O)[O-])Nc1cccnc1 | 1 | -3 | -17 | 17 | -6 | .
CC(C)OC(=O)c1cccc(C(=O)Nc2cccc(NC(=O)c3cccc(C(=O)OC(C)C)n3)n2)n1 | -3 | 3 | 72* | -72 | 1 | -4%
CCC1CN(C(=O)N2CCC(C(=O)NCc3ccccc3OC)CC2)c2cc(C)ccc2O1 (configuration not stated) | 0 | -1 | 81* | -81 | -3 | -5%
COc1cc2c(C#CCCCO)c(-c3ccsc3)oc(=O)c2cc1OC | 2 | . | ? | -73 | -1 | -3%
CC(=O)c1c(C(C)=O)c(C)n(-c2ccc(C)c(NC(=O)c3ccccc3Cl)c2)c1C | -2 | -2 | 79* | -79 | -1 | 5%
O=C(Cc1cccc(NC(=O)C2CCN(C(=O)C3CCCC3)CC2)c1)Nc1cccc(C(=O)N2CCOCC2)c1 | . | . | 24 | -24 | 1 | .
CCOC(=O)c1sc2nc(C)nc(NCc3cccnc3)c2c1C | 0 | -4 | 10 | -10 | 1 | .
CCOc1cccc(-c2c(C(=O)N/N=C/c3sccc3C)nnn2-c2nonc2N)c1 | 36 | 0 | 66 | -66 | -1 | .
COc1cc(OC)cc(C(=O)N[C@H](C(=O)OCC(=O)c2ccc3c(c2)NC(=O)CO3)C(C)C)c1 | -1 | 0 | -16 | 16 | 1 | 6%
Nc1cc(=O)[nH]c2ncnn12 | . | . | -12 | 12 | 3 | .
CCCCn1c(N)c(N(Cc2ccccc2OC)C(=O)CSCC(=O)Nc2cccc(C)c2)c(=O)[nH]c1=O | . | -1 | -4 | 4 | -1 | .
CC(C)CNC(=S)N1CCC(Cc2ccccc2)CC1 | -2 | 3 | 2 | -2 | -2 | .
Cc1cc(C(=O)COC(=O)c2ccc(NC(=O)CC#N)cc2)c(C)n1-c1ccc(OC(F)F)cc1 | 1 | . | 46 | -46 | 2 | .
